# Laboratory results taken from ChEMBL document CHEMBL1150245, “1-Aryl-2-dimethylaminomethyl-2-propen-1-one hydrochlorides and related adducts: A quest for selective cytotoxicity for malignant cells” (Bioorg Med Chem, 2008).
# System: HSC-4
# Assay: Cytotoxicity against human HSC4 cells
# Type: functional
# Conditions: not given
# Procedure, shortened: (§1)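 CC50 is the concentration killing 50% of cells, tested up to a highest concentration of 400 μM. Each value is the average of two independent determinations.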
row,Structure (SMILES),CC50 [µM]
1,CN(C)CC(CSCCO)C(=O)c1ccc([N+](=O)[O-])cc1 (stereo unspecified),264
2,Cc1ccc(C(=O)C(CO)CN(C)C)cc1 (stereo unspecified),5.8
3,COc1ccc(C(=O)C(CO)CN(C)C)cc1 (stereo unspecified),5.2
4,CN(C)CC(CO)C(=O)c1ccc(Cl)cc1 (stereo unspecified),8
5,C=C(CN(C)C)C(=O)c1ccc(C)cc1,7.6
6,C=C(CN(C)C)C(=O)c1ccc(Cl)cc1,6.4

# System: L1210
# Assay: Cytotoxicity against mouse L1210 cells after 48 hrs
# Conditions: L1210, 48 h
row,Structure (SMILES),IC50 [µM]
1,CN(C)CC(CSCCO)C(=O)c1ccc([N+](=O)[O-])cc1 (stereo unspecified),> 500
2,Cc1ccc(C(=O)C(CO)CN(C)C)cc1 (stereo unspecified),6.55
3,COc1ccc(C(=O)C(CO)CN(C)C)cc1 (stereo unspecified),1.57
4,CN(C)CC(CO)C(=O)c1ccc(Cl)cc1 (stereo unspecified),22
5,C=C(CN(C)C)C(=O)c1ccc(C)cc1,11.1
6,C=C(CN(C)C)C(=O)c1ccc(Cl)cc1,26.5

# System: not listed separately
# Assay: Cytotoxicity against human HGF cells
# Type: cell-based
# Conditions: not given
# Procedure, shortened: as §1
row,Structure (SMILES),CC50 [µM]
1,CN(C)CC(CSCCO)C(=O)c1ccc([N+](=O)[O-])cc1 (stereo unspecified),390
2,Cc1ccc(C(=O)C(CO)CN(C)C)cc1 (stereo unspecified),4.9
3,COc1ccc(C(=O)C(CO)CN(C)C)cc1 (stereo unspecified),4
4,CN(C)CC(CO)C(=O)c1ccc(Cl)cc1 (stereo unspecified),5.8
5,C=C(CN(C)C)C(=O)c1ccc(C)cc1,6.1
6,C=C(CN(C)C)C(=O)c1ccc(Cl)cc1,6.1

# System: HL-60
# Assay: Cytotoxicity against human HL60 cells
# Type: functional
# Conditions: not given
# Procedure, shortened: as §1
row,Structure (SMILES),CC50 [µM]
1,CN(C)CC(CSCCO)C(=O)c1ccc([N+](=O)[O-])cc1 (stereo unspecified),353
2,Cc1ccc(C(=O)C(CO)CN(C)C)cc1 (stereo unspecified),< 3.1
3,COc1ccc(C(=O)C(CO)CN(C)C)cc1 (stereo unspecified),0.46
4,CN(C)CC(CO)C(=O)c1ccc(Cl)cc1 (stereo unspecified),< 3.1
5,C=C(CN(C)C)C(=O)c1ccc(C)cc1,0.45
6,C=C(CN(C)C)C(=O)c1ccc(Cl)cc1,< 3.1

# System: RPMI-8226
# Assay: Cytotoxicity against human RPMI8226 cells
# Type: functional, cell-based
# Conditions: not given
# Procedure, shortened: (§2)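 Part of a human tumour cell line panel screen run by a literature procedure with compounds at 10−8–10−4 M. GI50 is the concentration giving 50% growth inhibition. Where 50% inhibition was not reached at 100 μM, 100 μM was used as the value.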
row,Structure (SMILES),IC50 [µM]
1,CN(C)CC(CSCCO)C(=O)c1ccc([N+](=O)[O-])cc1 (stereo unspecified),38
2,COc1ccc(C(=O)C(CO)CN(C)C)cc1 (stereo unspecified),20

# System: CCRF-CEM
# Assay: Cytotoxicity against human CCRF-CEM cells
# Type: functional, cell-based
# Conditions: not given
# Procedure, shortened: as §2
row,Structure (SMILES),IC50 [µM]
1,CN(C)CC(CSCCO)C(=O)c1ccc([N+](=O)[O-])cc1 (stereo unspecified),> 100
2,CN(C)CC(CO)C(=O)c1ccc(Cl)cc1 (stereo unspecified),0.32
3,C=C(CN(C)C)C(=O)c1ccc(Cl)cc1,3.31

# System: not listed separately
# Assay: Cytotoxicity against human HPC cells
# Type: cell-based
# Conditions: not given
# Procedure, shortened: as §1
row,Structure (SMILES),CC50 [µM]
1,CN(C)CC(CSCCO)C(=O)c1ccc([N+](=O)[O-])cc1 (stereo unspecified),400
2,Cc1ccc(C(=O)C(CO)CN(C)C)cc1 (stereo unspecified),5.7
3,COc1ccc(C(=O)C(CO)CN(C)C)cc1 (stereo unspecified),5.3
4,CN(C)CC(CO)C(=O)c1ccc(Cl)cc1 (stereo unspecified),5.4
5,C=C(CN(C)C)C(=O)c1ccc(C)cc1,6.9
6,C=C(CN(C)C)C(=O)c1ccc(Cl)cc1,6

# System: CCRF-CEM
# Assay: Cytotoxicity against human CEM cells after 72 hrs
# Type: functional, cell-based
# Conditions: not given
# Procedure, shortened: (§3)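 Human transformed T-lymphocytes exposed to a range of compound concentrations at 37 °C for 72 h. IC50 is the concentration giving 50% inhibition of cell growth.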
row,Structure (SMILES),IC50 [µM]
1,CN(C)CC(CSCCO)C(=O)c1ccc([N+](=O)[O-])cc1 (stereo unspecified),> 500
2,Cc1ccc(C(=O)C(CO)CN(C)C)cc1 (stereo unspecified),8.22
3,COc1ccc(C(=O)C(CO)CN(C)C)cc1 (stereo unspecified),1.15
4,CN(C)CC(CO)C(=O)c1ccc(Cl)cc1 (stereo unspecified),33.1
5,C=C(CN(C)C)C(=O)c1ccc(C)cc1,11.4
6,C=C(CN(C)C)C(=O)c1ccc(Cl)cc1,32.6

# System: not listed separately
# Assay: Cytotoxicity against human HPLF cells
# Type: cell-based
# Conditions: not given
# Procedure, shortened: as §1
row,Structure (SMILES),CC50 [µM]
1,CN(C)CC(CSCCO)C(=O)c1ccc([N+](=O)[O-])cc1 (stereo unspecified),400
2,Cc1ccc(C(=O)C(CO)CN(C)C)cc1 (stereo unspecified),9.8
3,COc1ccc(C(=O)C(CO)CN(C)C)cc1 (stereo unspecified),4.9
4,CN(C)CC(CO)C(=O)c1ccc(Cl)cc1 (stereo unspecified),12
5,C=C(CN(C)C)C(=O)c1ccc(C)cc1,8.1
6,C=C(CN(C)C)C(=O)c1ccc(Cl)cc1,9.2

# System: K562
# Assay: Cytotoxicity against human K562 cells
# Type: functional, cell-based
# Conditions: not given
# Procedure, shortened: as §2
row,Structure (SMILES),IC50 [µM]
1,CN(C)CC(CSCCO)C(=O)c1ccc([N+](=O)[O-])cc1 (stereo unspecified),> 100
2,COc1ccc(C(=O)C(CO)CN(C)C)cc1 (stereo unspecified),0.49
3,CN(C)CC(CO)C(=O)c1ccc(Cl)cc1 (stereo unspecified),0.33
4,C=C(CN(C)C)C(=O)c1ccc(Cl)cc1,3.47

# System: HSC-2
# Assay: Cytotoxicity against human HSC2 cells
# Type: functional
# Conditions: not given
# Procedure, shortened: as §1
row,Structure (SMILES),CC50 [µM]
1,CN(C)CC(CSCCO)C(=O)c1ccc([N+](=O)[O-])cc1 (stereo unspecified),165
2,Cc1ccc(C(=O)C(CO)CN(C)C)cc1 (stereo unspecified),6.3
3,COc1ccc(C(=O)C(CO)CN(C)C)cc1 (stereo unspecified),2.5
4,CN(C)CC(CO)C(=O)c1ccc(Cl)cc1 (stereo unspecified),6
5,C=C(CN(C)C)C(=O)c1ccc(C)cc1,3.4
6,C=C(CN(C)C)C(=O)c1ccc(Cl)cc1,5.1

# System: not listed separately
# Assay: Cytotoxicity against human Molt4/C8 cells after 72 hrs
# Type: functional, cell-based
# Conditions: MOLT-4, 72 h
# Procedure, shortened: as §3
row,Structure (SMILES),IC50 [µM]
1,CN(C)CC(CSCCO)C(=O)c1ccc([N+](=O)[O-])cc1 (stereo unspecified),> 500
2,Cc1ccc(C(=O)C(CO)CN(C)C)cc1 (stereo unspecified),21
3,COc1ccc(C(=O)C(CO)CN(C)C)cc1 (stereo unspecified),4.9
4,CN(C)CC(CO)C(=O)c1ccc(Cl)cc1 (stereo unspecified),30.9
5,C=C(CN(C)C)C(=O)c1ccc(C)cc1,35.5
6,C=C(CN(C)C)C(=O)c1ccc(Cl)cc1,30.2

# System: SR
# Assay: Cytotoxicity against human SR cells
# Type: cell-based
# Conditions: not given
# Procedure, shortened: as §2
row,Structure (SMILES),IC50 [µM]
1,CN(C)CC(CSCCO)C(=O)c1ccc([N+](=O)[O-])cc1 (stereo unspecified),> 100
2,CN(C)CC(CO)C(=O)c1ccc(Cl)cc1 (stereo unspecified),0.63
3,C=C(CN(C)C)C(=O)c1ccc(Cl)cc1,3.98
